Results from ChEMBL document CHEMBL1817588, “Design and synthesis of 1,3-biarylsulfanyl derivatives as new anti-breast cancer agents” (Bioorg Med Chem, 2011).
The source made the active and inactive calls. The rule behind the calls is not given here.

Assays:
MDA-MB-231 [1] = experiment: Antiproliferative activity against estrogen receptor-deficient human MDA-MB-231 cells […] after 48 hrs by MTT assay; type: functional, cell-based; details: MDA-MB-231, 48 h
How it was run: (§1)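 Cells seeded at 1×10^4/well in DMEM with 10% FBS for 24 h at 37 °C, then exposed to compounds for 48 h. MTT (5 mg/mL) added for 4 h. Formazan dissolved in DMSO and absorbance read at 540 nm. Routine culture used DMEM with 10% FBS, 5% CO2, reduced to 2% FBS for growth inhibition.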

MCF7 [2] = experiment: Antiproliferative activity against human MCF7 cells expressing estrogen receptor at 50 uM after 48 hrs by MTT assay; type: functional, cell-based
Ishikawa [3] = experiment: Antiproliferative activity against human Ishikawa cells expressing estrogen receptor after 48 hrs by MTT assay; type: functional, cell-based; how it was run: as §1
MDA-MB-231 [4] = experiment: Antiproliferative activity against estrogen receptor-deficient human MDA-MB-231 cells […] at 50 uM after 48 hrs by MTT assay; type: functional, cell-based
MCF7 [5] = experiment: Antiproliferative activity against human MCF7 cells expressing estrogen receptor after 48 hrs by MTT assay; type: functional, cell-based; details: MCF7, 48 h; how it was run: as §1
Ishikawa [6] = experiment: Antiproliferative activity against human Ishikawa cells expressing estrogen receptor at 50 uM after 48 hrs by MTT assay; type: functional, cell-based
Rattus norvegicus [7] = experiment: Estrogenic activity in Sprague-Dawley rat assessed as increase in uterine weight administered as po daily once for 3 days relative to control; type: functional; set-up: concentration or dose not given beside the values
How it was run: (§2)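 Immature female Sprague-Dawley rats given oral dosing once daily for 3 days on days 28–30 of age. Antiestrogenic arm co-dosed ethynylestradiol 0.02 mg/kg in 10% ethanol-water. Autopsy 24 h after last dose (day 31). Uterus excised, blotted and weighed, with vaginal opening and cornification also scored. Inhibition computed as (E − T)×100/E versus ethynylestradiol alone. Estrogenic gain expressed as percent increase over vehicle control.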

Rattus norvegicus [8] = experiment: Antiestrogenic activity in Sprague-Dawley rat assessed as inhibition of uterine weight gain administered as po daily once for 3 days relative to 17alpha-ethynylestradiol; type: functional; how it was run: as §2
Rattus norvegicus [9] = organism: Rattus norvegicus; experiment: Displacement of [3H]-estradiol from estrogen receptor in rat uteri after 18 hrs by scintillation counting relative to 17beta-estradiol
How it was run: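 Cytosol from uteri of immature 20–21-day-old rats, in TEA buffer pH 7.4 (10 mM Tris, 1.5 mM EDTA, 0.02% azide). Incubated in triplicate with fixed 3H-estradiol ± competitor (DMF ≤5% final) for 18 h at 4 °C. Free ligand removed with dextran-coated charcoal (15 min, 800g 10 min), then supernatant counted. RBA taken at 50% inhibition from the bound-versus-log concentration plot.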

Bone [10] = experiment: Antiosteoporotic activity in Sprague-Dawley rat [45Ca] pre-labeled bone assessed as inhibition of PTH-induced bone resorption after 96 hrs relative to control
Bone [11] = experiment: Antiosteoporotic activity in Sprague-Dawley rat [45Ca] pre-labeled bone assessed as inhibition of PTH-induced bone resorption after 96 hrs
HEK293 = experiment: Antiproliferative activity against human HEK293 cells after 48 hrs by MTT assay; type: cell-based; details: HEK293, 48 h; how it was run: as §1

| IC50 (MDA-MB-231 [1]) [µM] | IC50 (MCF7 [5]) [µM] | SMILES | Activity (MCF7 [2]) | IC50 (Ishikawa [3]) [µM] | Activity (MDA-MB-231 [4]) | Activity (Ishikawa [6]) | other results |
| --- | --- | --- | --- | --- | --- | --- | --- |
| 44 |  | COc1ccc(C(CC(=O)c2ccccc2)SCCC(=O)O)cc1 (stereo not given) | inactive | 24 |  |  |  |
| 44 |  | O=C(CC(Sc1ccc([N+](=O)[O-])cc1)c1ccccc1)c1ccccc1 (stereo not given) | inactive | 23 |  |  |  |
|  | 24 | CCSC(CC(=O)c1ccccc1)c1ccc(OC)cc1 (stereo not given) |  |  | inactive | inactive |  |
|  | 27 | CCSC(CC(=O)c1ccc(OC)cc1)c1ccc(OC)cc1 (stereo not given) |  |  | inactive | inactive |  |
|  |  | CCSC(CC(=O)c1ccccc1)c1ccc(O)cc1 (stereo not given) | inactive |  | inactive | inactive |  |
|  | 12.5 | CC/C(=C(\c1ccccc1)c1ccc(OCCN(C)C)cc1)c1ccccc1 [TAMOXIFEN] |  | 22.5 |  |  | Activity (Rattus norvegicus [7]): 155%; inhibition (INH) (Rattus norvegicus [8]): 49%; RBA (Rattus norvegicus [9]): 2.2% |
| 31 | 28 | O=C(CC(Sc1ccc(Cl)cc1)c1ccccc1)c1ccc(Cl)cc1 (stereo not given) |  | 24 |  |  |  |
| 41 | 29 | COc1ccc(C(=O)CC(Sc2ccccc2)c2ccccc2)cc1 (stereo not given) |  |  |  | inactive |  |
|  |  | O=C(c1ccc(OCCN2CCCCC2)cc1)c1c(-c2ccc(O)cc2)sc2cc(O)ccc12 [RALOXIFENE] |  |  |  |  | inhibition (INH) (Bone [10]): 38%; T/C (Bone [11]): 0.62 |
|  |  | Cc1ccc(SC(CC(=O)c2ccccc2)c2ccccc2)cc1 (stereo not given) | inactive |  | inactive | inactive |  |
|  |  | O=C(CC(Sc1ccc(Cl)cc1)c1ccccc1)c1ccccc1 (stereo not given) | inactive |  | inactive | inactive |  |
|  | 25 | CSC(CC(=O)c1ccccc1)c1ccccc1 (stereo not given) |  | 25 | inactive |  |  |
|  |  | COc1ccc(C(CC(=O)c2ccc(Cl)cc2)Sc2ccccc2)cc1 (stereo not given) | inactive | 25 | inactive |  |  |
| 48 | 30 | O=C(CC(Sc1ccccc1)c1ccccc1)c1ccc2ccccc2c1 (stereo not given) |  | 26 |  |  |  |
| 38 | 25 | O=C(CC(Sc1ccccc1)c1ccccc1)c1cccc([N+](=O)[O-])c1 (stereo not given) |  | 21 |  |  |  |
| 33 | 19 | O=C(CC(Sc1ccccc1)c1ccc(O)cc1)c1ccccc1 (stereo not given) |  |  |  | inactive | IC50 (HEK293): 31.4 µM |
| 42 |  | O=C(O)CCSC(CC(=O)c1ccccc1)c1ccccc1 (stereo not given) | inactive | 23 |  |  |  |
| 45 | 23 | COc1ccc(C(CC(=O)c2ccccc2)Sc2ccc(C)cc2)cc1 (stereo not given) |  | 17 |  |  |  |
| 41 | 27 | Cc1ccc(SC(CC(=O)c2cccc(Cl)c2)c2ccc(C)cc2)cc1 (stereo not given) |  |  |  | inactive |  |
| 35 | 25 | Cc1cccc(SC(CC(=O)c2ccccc2)c2ccc(O)cc2)c1 (stereo not given) |  | 22 |  |  |  |
|  |  | COc1ccc(C(=O)CC(Sc2ccc(Cl)cc2)c2ccccc2)cc1 (stereo not given) | inactive | 22 | inactive |  |  |
| 36 | 25 | Cc1ccc(C(CC(=O)c2cccc(Cl)c2)Sc2ccccc2)cc1 (stereo not given) |  | 28 |  |  |  |
| 29 | 25 | O=C(CC(Sc1ccc(Cl)cc1)c1ccccc1)c1ccc([N+](=O)[O-])cc1 (stereo not given) |  | 21 |  |  |  |
| 38 | 24 | O=C(CC(Sc1ccccc1)c1ccccc1)c1ccc(O)cc1 (stereo not given) |  |  |  | inactive |  |
| 32 | 29 | O=C(CC(Sc1ccccc1)c1ccccc1)c1cccc(Cl)c1 (stereo not given) |  | 29 |  |  |  |
| 36 | 25 | COc1ccc(C(CC(=O)c2ccccc2)Sc2ccc(Cl)cc2)cc1 (stereo not given) |  | 22 |  |  |  |
